Each block holds one molecule with its values, some of them ahead of it.
Key:
FM3A = assay: Cytotoxicity against mouse FM3A0 cells after 2 days; format: functional, cell-based; conditions: 48 h
HeLa = assay: Cytotoxicity against human HeLa cells after 2 days; format: functional, cell-based; conditions: 48 h
[1] = Cytotoxicity against human Molt4/C8 cells after 2 days; conditions: MOLT-4, 48 h
CCRF-CEM = assay: Cytotoxicity against human CEM cells after 2 days; format: functional, cell-based; conditions: 48 h
L1210 = assay: Cytotoxicity against mouse L1210 cells after 2 days; format: functional, cell-based; conditions: L1210, 48 h
Summary of the method: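 Cells were incubated with the compounds at 37 °C for two days, then counted on a Coulter counter. IC50 is the concentration that inhibits cell proliferation by 50%.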

K562 [2] = assay: Cell cycle arrest in human K562 cells assessed as accumulation at G2 phase at 980 nM after 24 hrs by flow cytometry; format: functional
Summary of the method: (§1)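 K562 leukaemia cells were cultured for 24 h with compound at one fixed concentration. DNA content per cell was measured by the standard propidium iodide procedure and flow cytometry. Proportions of cells in the sub-G0–G1 (apoptotic), G0–G1, S and G2–M peaks were compared with an untreated control.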

[3] = Inhibition of bovine tubulin polymerization; design: species or system Bos taurus
Summary of the method: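 Purified bovine brain tubulin (10 μM) in glutamate buffer was preincubated with varying compound concentrations at 30 °C, then cooled to 0 °C. GTP was added and the mixture warmed to 30 °C in a recording spectrophotometer. Assembly was followed by turbidity.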

K562 [4] = assay: Cell cycle arrest in human K562 cells assessed as accumulation at S phase at 980 nM after 24 hrs by flow cytometry; format: functional; summary of the method: as §1
Bos taurus = species on record: Bos taurus; assay: Displacement of [3H]colchicine from bovine tubulin at 5 uM
Summary of the method: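 Reaction mixtures held 1 μM bovine brain tubulin, 5 μM [3H]colchicine and 5 μM test compound. Inhibition of radiolabelled colchicine binding to tubulin is expressed as percent inhibition.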

K562 [5] = assay: Cell cycle arrest in human K562 cells assessed as accumulation at sub-G0/G1 phase at 980 nM after 24 hrs by flow cytometry; format: functional; summary of the method: as §1
K562 [6] = assay: Cell cycle arrest in human K562 cells assessed as accumulation at G1 phase at 980 nM after 24 hrs by flow cytometry; format: functional; summary of the method: as §1
K562 [7] = assay: Cell cycle arrest in human K562 cells assessed as accumulation at G2 phase at 420 nM after 24 hrs by flow cytometry; format: functional
K562 [8] = assay: Cell cycle arrest in human K562 cells assessed as accumulation at sub-G0/G1 phase at 420 nM after 24 hrs by flow cytometry; format: functional
K562 [9] = assay: Cell cycle arrest in human K562 cells assessed as accumulation at S phase at 420 nM after 24 hrs by flow cytometry; format: functional
K562 [10] = assay: Cell cycle arrest in human K562 cells assessed as accumulation at G1 phase at 420 nM after 24 hrs by flow cytometry; format: functional
K562 [11] = assay: Cell cycle arrest in human K562 cells assessed as accumulation at G2 phase at 16 nM after 24 hrs by flow cytometry; format: functional; summary of the method: as §1
K562 [12] = assay: Cell cycle arrest in human K562 cells assessed as accumulation at S phase at 16 nM after 24 hrs by flow cytometry; format: functional; summary of the method: as §1
K562 [13] = assay: Cell cycle arrest in human K562 cells assessed as accumulation at G1 phase at 16 nM after 24 hrs by flow cytometry; format: functional; summary of the method: as §1
K562 [14] = assay: Cell cycle arrest in human K562 cells assessed as accumulation at sub-G0/G1 phase at 16 nM after 24 hrs by flow cytometry; format: functional; summary of the method: as §1
K562 [15] = assay: Cell cycle arrest in human K562 cells assessed as accumulation at G1 phase at 230 nM after 24 hrs by flow cytometry; format: functional; summary of the method: as §1
K562 [16] = assay: Cell cycle arrest in human K562 cells assessed as accumulation at G2 phase at 230 nM after 24 hrs by flow cytometry; format: functional; summary of the method: as §1
K562 [17] = assay: Cell cycle arrest in human K562 cells assessed as accumulation at S phase at 230 nM after 24 hrs by flow cytometry; format: functional; summary of the method: as §1
K562 [18] = assay: Cell cycle arrest in human K562 cells assessed as accumulation at sub-G0/G1 phase at 230 nM after 24 hrs by flow cytometry; format: functional; summary of the method: as §1
K562 [19] = assay: Cell cycle arrest in human K562 cells assessed as accumulation at G2 phase at 480 nM after 24 hrs by flow cytometry; format: functional
K562 [20] = assay: Cell cycle arrest in human K562 cells assessed as accumulation at S phase at 480 nM after 24 hrs by flow cytometry; format: functional
K562 [21] = assay: Cell cycle arrest in human K562 cells assessed as accumulation at G1 phase at 480 nM after 24 hrs by flow cytometry; format: functional
K562 [22] = assay: Cell cycle arrest in human K562 cells assessed as accumulation at sub-G0/G1 phase at 480 nM after 24 hrs by flow cytometry; format: functional

SMILES: COc1cc(C(=O)c2cc3ccc(OC)c(O)c3o2)cc(OC)c1OC
IC50 (FM3A): > 10000 nM
IC50 (HeLa): > 10000 nM
IC50 [1]: > 10000 nM
IC50 (CCRF-CEM): > 10000 nM
IC50 (L1210): > 10000 nM

IC50 [3]: 1100 nM
Activity (Bos taurus): 76%
SMILES: COc1cc(C(=O)c2cc3c(OC)cccc3o2)cc(OC)c1OC
Activity (K562 [2]): 58.46%
IC50 (FM3A): 550 nM
Activity (K562 [4]): 37.4%
IC50 (HeLa): 410 nM
IC50 [1]: 360 nM
IC50 (CCRF-CEM): 870 nM
Activity (K562 [5]): 20.71%
Activity (K562 [6]): 4.14%
IC50 (L1210): 410 nM

SMILES: COc1ccc2cc(C(OC)c3cc(OC)c(OC)c(OC)c3)oc2c1 (configuration not stated)
IC50 (FM3A): > 10000 nM
IC50 (HeLa): 4400 nM
IC50 [1]: > 10000 nM
IC50 (CCRF-CEM): > 10000 nM
IC50 (L1210): > 10000 nM

SMILES: COc1cc(C(=O)c2cc3cc(Cl)ccc3o2)cc(OC)c1OC
IC50 (FM3A): > 10000 nM
IC50 (HeLa): > 10000 nM
IC50 [1]: > 10000 nM
IC50 (CCRF-CEM): > 10000 nM
IC50 (L1210): > 10000 nM

SMILES: COc1cc(C(=O)c2oc3c(OC)cccc3c2C)cc(OC)c1OC
IC50 (FM3A): 1700 nM
IC50 (HeLa): 530 nM
IC50 [1]: 400 nM
IC50 (CCRF-CEM): 2400 nM
IC50 (L1210): 1700 nM

SMILES: COc1cc(C(=O)c2cc3cccc(O)c3o2)cc(OC)c1OC
IC50 (FM3A): > 10000 nM
IC50 (HeLa): > 10000 nM
IC50 [1]: > 10000 nM
IC50 (CCRF-CEM): > 10000 nM
IC50 (L1210): > 10000 nM

SMILES: COc1ccc2cc(C(=O)c3cc(OC)c(OC)c(OC)c3)oc2c1
IC50 [3]: 700 nM
IC50 (FM3A): 100 nM
IC50 (HeLa): 110 nM
Activity (K562 [7]): 59.11%
Activity (K562 [8]): 16.36%
IC50 [1]: 59 nM
Activity (Bos taurus): 79%
IC50 (CCRF-CEM): 70 nM
Activity (K562 [9]): 39.06%
Activity (K562 [10]): 1.83%
IC50 (L1210): 90 nM

Activity (Bos taurus): 99%
SMILES: COc1ccc(/C=C\c2cc(OC)c(OC)c(OC)c2)cc1O

IC50 [3]: 430 nM
Activity (Bos taurus): 96%
SMILES: CCOc1ccc2c(C)c(C(=O)c3cc(OC)c(OC)c(OC)c3)oc2c1
Activity (K562 [11]): 70.99%
IC50 (FM3A): 2.8 nM
IC50 (HeLa): 6.3 nM
IC50 [1]: 1.2 nM
Activity (K562 [12]): 25.34%
IC50 (CCRF-CEM): 2.8 nM
IC50 (L1210): 2 nM
Activity (K562 [13]): 3.67%
Activity (K562 [14]): 13.24%

IC50 [3]: 1200 nM
Activity (Bos taurus): 65%
SMILES: COc1ccc2oc(C(=O)c3cc(OC)c(OC)c(OC)c3)c(C)c2c1
Activity (K562 [15]): 1.44%
IC50 (FM3A): 4400 nM
Activity (K562 [16]): 58.18%
IC50 [1]: 1900 nM
Activity (K562 [17]): 40.38%
IC50 (CCRF-CEM): 400 nM
Activity (K562 [18]): 18.18%
IC50 (L1210): 2300 nM

SMILES: COc1ccc2cc(C(=S)c3cc(OC)c(OC)c(OC)c3)oc2c1
IC50 (FM3A): 320 nM
IC50 (HeLa): 100 nM
IC50 [1]: 100 nM
IC50 (CCRF-CEM): 220 nM
IC50 (L1210): 180 nM

SMILES: COc1cc(C(=O)c2cc3cc(O)ccc3o2)cc(OC)c1OC
IC50 (FM3A): > 10000 nM
IC50 (HeLa): > 10000 nM
IC50 [1]: > 10000 nM
IC50 (CCRF-CEM): > 10000 nM
IC50 (L1210): > 10000 nM

SMILES: COc1ccc2c(N)c(C(=O)c3cc(OC)c(OC)c(OC)c3)oc2c1
IC50 [1]: 140 nM

SMILES: COc1ccc2c(N(C)C)c(C(=O)c3cc(OC)c(OC)c(OC)c3)oc2c1
IC50 [1]: 48 nM

SMILES: COc1cc(C(=O)c2oc3ccc(O)cc3c2C)cc(OC)c1OC
IC50 [3]: 1100 nM
IC50 (FM3A): 430 nM
Activity (K562 [19]): 47.38%
IC50 (HeLa): 290 nM
IC50 [1]: 240 nM
Activity (K562 [20]): 33.83%
Activity (Bos taurus): 69%
IC50 (CCRF-CEM): 430 nM
Activity (K562 [21]): 18.79%
Activity (K562 [22]): 22.13%
IC50 (L1210): 800 nM

SMILES: COc1cc2cc(C(=O)c3cc(OC)c(OC)c(OC)c3)oc2cc1OC
IC50 (FM3A): 1200 nM
IC50 (HeLa): 570 nM
IC50 [1]: 770 nM
IC50 (CCRF-CEM): 1900 nM
IC50 (L1210): 1800 nM

Source: ChEMBL document CHEMBL1152591, “Design, synthesis and structure-activity relationship of 2-(3',4',5'-trimethoxybenzoyl)-benzo[b]furan derivatives as a novel class of inhibitors of tubulin polymerization” (Bioorg Med Chem, 2009)
